Laboratory results: ChEMBL document CHEMBL1140745, “Rationalizing the activities of diverse cholecystokinin 2 receptor antagonists using molecular field points” (J Med Chem, 2008)
Residues, ends and D or L forms follow the SMILES beside them. *: point of attachment. NHPhenethyl = c1ccc(CCN*)cc1; Boc = CC(C)(C)OC(=O)*

Columns and labels:
[1] = target: T1, Gastrin/cholecystokinin type B receptor (Rattus norvegicus) (UniProt P30553); details: Stomach
T1 sequence (whole entry): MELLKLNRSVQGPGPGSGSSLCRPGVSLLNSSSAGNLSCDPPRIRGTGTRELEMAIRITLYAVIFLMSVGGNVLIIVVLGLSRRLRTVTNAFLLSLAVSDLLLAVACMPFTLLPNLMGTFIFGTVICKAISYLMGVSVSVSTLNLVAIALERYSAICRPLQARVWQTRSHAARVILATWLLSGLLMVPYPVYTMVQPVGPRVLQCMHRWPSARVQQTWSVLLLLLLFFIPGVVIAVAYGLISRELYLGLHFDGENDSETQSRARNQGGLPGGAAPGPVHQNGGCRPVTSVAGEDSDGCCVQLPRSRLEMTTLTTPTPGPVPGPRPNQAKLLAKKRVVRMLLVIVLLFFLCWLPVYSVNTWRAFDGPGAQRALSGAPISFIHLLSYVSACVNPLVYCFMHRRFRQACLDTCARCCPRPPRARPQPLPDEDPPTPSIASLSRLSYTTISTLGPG

[2] = target: T2, Cholecystokinin receptor type A (Cavia porcellus, UniProt Q63931); assay: Displacement of [125I]BH-CCK-8S from […] expressed in guinea pig pancreatic cells; type: cell-based
T2 sequence (Q63931 whole entry): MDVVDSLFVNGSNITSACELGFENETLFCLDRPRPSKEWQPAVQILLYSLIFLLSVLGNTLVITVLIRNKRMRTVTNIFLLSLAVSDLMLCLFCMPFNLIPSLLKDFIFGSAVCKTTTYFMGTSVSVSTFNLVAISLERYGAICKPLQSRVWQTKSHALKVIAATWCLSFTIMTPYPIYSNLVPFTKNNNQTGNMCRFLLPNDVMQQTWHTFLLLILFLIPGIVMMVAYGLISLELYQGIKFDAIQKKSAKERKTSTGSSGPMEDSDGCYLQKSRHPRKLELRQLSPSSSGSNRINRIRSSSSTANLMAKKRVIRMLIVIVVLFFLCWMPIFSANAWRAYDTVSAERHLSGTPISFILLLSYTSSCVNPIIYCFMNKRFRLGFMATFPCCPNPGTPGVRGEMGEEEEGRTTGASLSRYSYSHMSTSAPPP
Method in brief: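 Radioligand competition binding on guinea pig pancreas cell homogenates, using 20 pM [125I]BH-CCK-8S as the tracer. Affinity is reported as pKi. Results come from at least three separate experiments.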

| SMILES | pKb [1] | Ki [2] |
| --- | --- | --- |
| O=C(O)c1cc(NC(=O)[C@H](Cc2ccccc2)NC(=O)C2C3c4ccccc4C(c4ccccc43)C2C(=O)NCC23CC4CC(CC(C4)C2)C3)cc(C(=O)O)c1 (stereo partly specified) | 8.3 | – |
| O=C(O)c1cc(NC(=O)[C@H](Cc2ccccc2)NC(=O)c2cc3cc[nH]c3cc2C(=O)NCC23CC4CC(CC(C4)C2)C3)cc(C(=O)O)c1 | 9.3 | – |
| C[C@](Cc1c[nH]c2ccccc12)(NC(=O)OC1[C@H]2C[C@@H]3C[C@@H](C[C@H]1C3)C2)C(=O)NC[C@H](NC(=O)CCC(=O)O)c1ccccc1 (stereo partly specified) [CI-988] | – | 0.631 µM |
| CC(=O)N1[C@H](CC23CC4CC(CC(C4)C2)C3)C(=O)N(Cc2ccccc2)c2ccccc2C(=O)C[C@H]1C(=O)NCC(=O)O | 6.8 | 7.94 µM |
| CC(C)C[C@H](NC(=O)[C@H](Cc1c[nH]c2ccccc12)NC(=O)OC(C)(C)C)C(=O)N[C@@H](CC(=O)O)C(=O)NCCc1ccccc1 (Boc-Trp-Leu-Asp-NHPhenethyl) | 6.9 | 7.94 µM |
| O=C(O)c1cccc(NC(=O)c2nc(-c3ccccc3)[nH]c2CC23CC4CC(CC(C4)C2)C3)c1 | 6.6 | 1.26 µM |
| O=C(O)c1cc(NC(=O)[C@H](Cc2ccc(I)cc2)NC(=O)c2cc3cc[nH]c3cc2C(=O)NCC23CC4CC(CC(C4)C2)C3)cc(C(=O)O)c1 | 9.1 | 2 µM |
| C[C@@H](NC(=O)C[C@@H]1CCCN1C(=O)C1C2c3ccccc3C(c3ccccc32)C1C(=O)NCC12CC3CC(CC(C3)C1)C2)C(=O)O (stereo partly specified) | 7.3 | 25.1 µM |
| O=C(O)C1C2c3ccccc3C(c3ccccc32)C1C(=O)NCC12CC3CC(CC(C3)C1)C2 (stereo unspecified) | 5.6 | – |
| CN1C(=O)[C@H](NC(=O)Nc2cccc(-c3nnn[nH]3)c2)N=C(c2ccccc2)c2ccccc21 | 8.4 | 0.316 µM |
| Cn1ccc2cc(C(=O)N[C@@H](Cc3ccccc3)C(=O)Nc3cc(C(=O)O)cc(C(=O)O)c3)c(C(=O)NCC34CC5CC(CC(C5)C3)C4)cc21 | 9.8 | 3.98 µM |
| O=C(O)c1cc(NC(=O)[C@H](Cc2ccccc2)NC(=O)c2cc3cc[nH]c3cc2C(=O)NC2CCCCCC2)cc(C(=O)O)c1 | 9.3 | 3.16 µM |
| COc1ccc(CCNC(=O)[C@H](CC(=O)O)NC(=O)[C@H](Cc2ccc3ccccc3c2)NC(=O)[C@H](Cc2c[nH]c3ccccc23)NC(=O)OC(C)(C)C)cc1 | 5.4 | 0.0631 µM |
| O=C1NN(C(=O)Nc2ccc(Br)cc2)[C@H](c2ccccc2)[C@H]1c1ccccc1 | 5.9 | 20 µM |
| O=C(O)c1cc(NC(=O)[C@H](Cc2ccccc2)NC(=O)c2cc3ccccc3cc2C(=O)NCC23CC4CC(CC(C4)C2)C3)cc(C(=O)O)c1 | 8.2 | – |
| O=C(O)c1cccc(NC(=O)c2nc(C3CCCCC3)[nH]c2COC23CC4CC(CC(C4)C2)C3)c1 | 9.1 | – |
| Nc1cccc2cc(C(=O)N[C@@H](Cc3ccccc3)C(=O)Nc3cc(C(=O)O)cc(C(=O)O)c3)c(C(=O)NCC34CC5CC(CC(C5)C3)C4)cc12 | 9 | 2.51 µM |
| Nc1cccc2cc(C(=O)NCC34CC5CC(CC(C5)C3)C4)c(C(=O)N[C@@H](Cc3ccccc3)C(=O)Nc3cc(C(=O)O)cc(C(=O)O)c3)cc12 | 8.2 | 2.51 µM |
| CNc1cccc(NC(=O)N[C@@H]2N=C(c3ccccn3)c3ccccc3N(CC(=O)C(C)(C)C)C2=O)c1 [NETAZEPIDE] | 9.9 | 0.398 µM |
| O=C(O)c1cc(NC(=O)[C@H](Cc2ccccc2)NC(=O)c2cc3sccc3cc2C(=O)NCC23CC4CC(CC(C4)C2)C3)cc(C(=O)O)c1 | 9.4 | 0.794 µM |
| Cc1cccc(NC(=O)N[C@@H]2N=C(c3ccccc3)c3ccccc3N(C)C2=O)c1 [L-365260] | 7.6 | 0.316 µM |
